Assay results published in ChEMBL document CHEMBL4251575, “Design, synthesis, and biological evaluation of 1,3-diarylisoquinolines as novel topoisomerase I catalytic inhibitors” (Eur J Med Chem, 2018).
Where a name gives a salt, the structure may show the parent alone. Activity calls are given as the source filed them. No cut-off for these calls is given here.

Columns and labels:
[1] = species on record: Sus scrofa; assay: Induction of porcine brain tubulin polymerization at 10 uM after 61 mins by spectroscopic analysis
Summary of the method: (§1)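 Porcine brain tubulin at 1.5 mg/mL final in cold PEM buffer (80 mM Na-PIPES pH 6.9, 1 mM MgCl₂, 30% glycerol, 1 mM EGTA) with 1 mM GTP. Compounds were dissolved in DMSO and diluted in PEM. They were pre-warmed 2 min at 37 °C before tubulin was added. DMSO vehicle and paclitaxel controls. A340 was read each minute for 61 min at 37 °C.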

[2] = tested on: DU-145; assay: Cytotoxicity against human DU145 cells after 72 hrs by cell counting kit-8 analysis; format: functional, cell-based; details: DU-145, 72 h
Summary of the method: (§2)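 Cells seeded at 2×10^5 or 1×10^5 per well, grown overnight in medium with 10% FBS at 37 °C, 5% CO₂, then FBS-starved 4 h. Graded compound concentrations given for 72 h. CCK-8 then added for 4 h and absorbance read at 450 nm. IC50 from a four-parameter logistic fit; mean ± S.D. of three experiments, each in triplicate.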

[3] = biological target: DNA topoisomerase 2-alpha (Homo sapiens) (UniProt P11388); assay: Inhibition of human DNA topoisomerase 2 alpha-mediated DNA relaxation at 100 uM incubated for 30 mins using pBR322 DNA substrate by ethidium bromide dye-based agarose gel electrophoresis
Sequence of DNA topoisomerase 2-alpha (Homo sapiens) (P11388 whole entry): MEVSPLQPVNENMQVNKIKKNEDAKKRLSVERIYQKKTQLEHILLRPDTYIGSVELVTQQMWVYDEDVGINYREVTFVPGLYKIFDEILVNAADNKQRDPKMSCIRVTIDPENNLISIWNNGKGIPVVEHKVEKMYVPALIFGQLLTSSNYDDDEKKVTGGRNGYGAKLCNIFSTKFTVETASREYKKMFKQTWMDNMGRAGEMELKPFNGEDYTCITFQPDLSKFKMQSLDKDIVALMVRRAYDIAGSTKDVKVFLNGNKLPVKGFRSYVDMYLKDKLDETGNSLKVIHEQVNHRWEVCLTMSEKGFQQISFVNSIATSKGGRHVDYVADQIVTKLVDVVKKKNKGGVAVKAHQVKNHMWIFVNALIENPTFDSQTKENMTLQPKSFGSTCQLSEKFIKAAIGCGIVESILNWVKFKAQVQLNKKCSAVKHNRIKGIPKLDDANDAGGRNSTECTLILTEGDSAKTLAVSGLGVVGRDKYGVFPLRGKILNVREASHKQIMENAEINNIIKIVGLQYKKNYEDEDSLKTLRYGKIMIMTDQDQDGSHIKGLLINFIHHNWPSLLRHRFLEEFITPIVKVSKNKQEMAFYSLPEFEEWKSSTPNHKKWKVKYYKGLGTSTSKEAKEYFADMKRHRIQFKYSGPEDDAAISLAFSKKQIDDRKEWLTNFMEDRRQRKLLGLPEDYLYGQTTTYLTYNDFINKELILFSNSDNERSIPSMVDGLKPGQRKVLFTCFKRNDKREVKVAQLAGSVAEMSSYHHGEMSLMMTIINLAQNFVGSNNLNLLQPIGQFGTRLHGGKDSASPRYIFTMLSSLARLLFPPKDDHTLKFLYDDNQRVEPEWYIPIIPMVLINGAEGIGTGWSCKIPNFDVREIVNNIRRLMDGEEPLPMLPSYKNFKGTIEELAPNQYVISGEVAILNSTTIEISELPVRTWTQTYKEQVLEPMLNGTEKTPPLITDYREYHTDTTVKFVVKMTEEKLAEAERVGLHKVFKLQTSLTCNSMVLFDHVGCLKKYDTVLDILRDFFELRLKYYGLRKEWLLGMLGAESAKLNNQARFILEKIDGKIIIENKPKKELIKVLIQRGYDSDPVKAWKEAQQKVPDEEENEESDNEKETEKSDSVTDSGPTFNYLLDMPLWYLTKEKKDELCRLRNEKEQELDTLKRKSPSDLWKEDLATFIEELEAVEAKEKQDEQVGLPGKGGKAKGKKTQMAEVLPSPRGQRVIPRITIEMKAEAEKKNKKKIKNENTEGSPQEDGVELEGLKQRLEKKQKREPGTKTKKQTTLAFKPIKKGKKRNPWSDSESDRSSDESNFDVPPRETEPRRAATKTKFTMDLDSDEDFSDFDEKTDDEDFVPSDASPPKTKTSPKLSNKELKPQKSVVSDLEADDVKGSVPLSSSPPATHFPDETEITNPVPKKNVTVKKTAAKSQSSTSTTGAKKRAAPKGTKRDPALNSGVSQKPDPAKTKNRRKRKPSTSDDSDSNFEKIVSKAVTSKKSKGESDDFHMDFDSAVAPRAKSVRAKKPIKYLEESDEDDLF
Summary of the method: (§3)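 Stopped with EDTA and run on 1% agarose/TAE at 25 V for 4 h. EtBr-stained; supercoiled DNA quantified as % inhibition. Relative values are the ratio to the etoposide control.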

[4] = tested on: MCF-10A; assay: Cytotoxicity against human MCF10A cells after 72 hrs by cell counting kit-8 analysis; format: cell-based; summary of the method: as §2
[5] = biological target: T1, DNA topoisomerase 1 (Homo sapiens) (UniProt P11387); assay: Inhibition of human recombinant DNA topoisomerase 1-mediated DNA relaxation at 100 uM incubated for 30 mins using pBR322 DNA substrate by ethidium bromide dye-based agarose gel electrophoresis
T1 sequence (whole entry): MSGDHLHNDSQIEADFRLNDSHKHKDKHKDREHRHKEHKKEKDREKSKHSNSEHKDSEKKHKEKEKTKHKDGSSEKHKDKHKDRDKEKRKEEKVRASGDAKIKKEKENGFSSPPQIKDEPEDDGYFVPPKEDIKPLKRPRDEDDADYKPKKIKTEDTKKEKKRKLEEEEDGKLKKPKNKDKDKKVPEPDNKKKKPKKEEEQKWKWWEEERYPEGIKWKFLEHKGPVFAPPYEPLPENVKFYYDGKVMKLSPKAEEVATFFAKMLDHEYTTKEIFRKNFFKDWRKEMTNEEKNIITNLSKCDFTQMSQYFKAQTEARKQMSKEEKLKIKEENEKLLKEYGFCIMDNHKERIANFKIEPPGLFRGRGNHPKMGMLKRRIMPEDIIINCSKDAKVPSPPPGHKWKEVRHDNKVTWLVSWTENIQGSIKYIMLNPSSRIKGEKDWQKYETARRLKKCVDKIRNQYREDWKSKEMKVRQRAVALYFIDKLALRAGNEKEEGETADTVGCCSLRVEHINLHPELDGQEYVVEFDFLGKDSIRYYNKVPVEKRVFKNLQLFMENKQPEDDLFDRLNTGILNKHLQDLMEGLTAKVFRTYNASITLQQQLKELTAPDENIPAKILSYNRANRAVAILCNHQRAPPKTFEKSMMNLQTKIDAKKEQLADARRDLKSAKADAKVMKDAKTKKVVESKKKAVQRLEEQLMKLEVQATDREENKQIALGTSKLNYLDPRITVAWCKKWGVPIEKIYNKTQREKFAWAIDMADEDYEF
Summary of the method: (§4)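 pBR322 (100 ng) with recombinant human topo I (0.4 units) in 10 mM Tris-HCl pH 7.9, 150 mM NaCl, 0.1% BSA, 1 mM spermidine, 5% glycerol, 30 min at 37 °C. Stopped with sarcosyl/glycerol/dye and run on 1% agarose/TAE at 15 V for 7 h. EtBr-stained; supercoiled DNA quantified as % inhibition. Relative values are the ratio to the camptothecin control.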

[6] = tested on: HCT-15; assay: Cytotoxicity against human HCT15 cells after 72 hrs by cell counting kit-8 analysis; format: functional, cell-based; details: HCT-15, 72 h; summary of the method: as §2
[7] = tested on: T47D; assay: Cytotoxicity against human T47D cells after 72 hrs by cell counting kit-8 analysis; format: functional, cell-based; summary of the method: as §2
[8] = biological target: T1, DNA topoisomerase 1 (Homo sapiens); assay: Inhibition of human recombinant DNA topoisomerase 1-mediated DNA relaxation at 100 uM incubated for 30 mins using pBR322 DNA substrate by ethidium bromide dye-based agarose gel electrophoresis relative to control camptothecin; summary of the method: as §4
[9] = biological target: DNA topoisomerase 2-alpha (Homo sapiens) (UniProt P11388); assay: Inhibition of human DNA topoisomerase 2 alpha-mediated DNA relaxation at 100 uM incubated for 30 mins using pBR322 DNA substrate by ethidium bromide dye-based agarose gel electrophoresis relative to control etoposide; summary of the method: as §3
[10] = biological target: DNA topoisomerase 2-alpha (Homo sapiens) (UniProt P11388); assay: Inhibition of human DNA topoisomerase 2 alpha-mediated DNA relaxation at 20 uM incubated for 30 mins using pBR322 DNA substrate by ethidium bromide dye-based agarose gel electrophoresis; summary of the method: as §3
[11] = biological target: DNA topoisomerase 2-alpha (Homo sapiens) (UniProt P11388); assay: Inhibition of human DNA topoisomerase 2 alpha-mediated DNA relaxation at 20 uM incubated for 30 mins using pBR322 DNA substrate by ethidium bromide dye-based agarose gel electrophoresis relative to control etoposide; summary of the method: as §3
[12] = species on record: Sus scrofa; assay: Inhibition of porcine brain tubulin polymerization at 10 uM after 61 mins by spectroscopic analysis; summary of the method: as §1
[13] = biological target: T1, DNA topoisomerase 1 (Homo sapiens); assay: Inhibition of human recombinant DNA topoisomerase 1-mediated DNA relaxation at 20 uM incubated for 30 mins using pBR322 DNA substrate by ethidium bromide dye-based agarose gel electrophoresis relative to control camptothecin; summary of the method: as §4
[14] = biological target: T1, DNA topoisomerase 1 (Homo sapiens); assay: Inhibition of human recombinant DNA topoisomerase 1-mediated DNA relaxation at 20 uM incubated for 30 mins using pBR322 DNA substrate by ethidium bromide dye-based agarose gel electrophoresis; summary of the method: as §4

| Compound | Activity [1] | IC50 [2] | inhibition [3] | IC50 [4] | inhibition [5] | IC50 [6] | IC50 [7] | Ratio [8] | Ratio [9] | inhibition [10] | Ratio [11] | inhibition [12] | Ratio [13] | inhibition [14] |
| --- | --- | --- | --- | --- | --- | --- | --- | --- | --- | --- | --- | --- | --- | --- |
| CC(=O)O[C@H]1C(=O)[C@@]2(C)[C@H]([C@H](OC(=O)c3ccccc3)[C@]3(O)C[C@H](OC(=O)[C@H](O)[C@@H](NC(=O)c4ccccc4)c4ccccc4)C(C)=C1C3(C)C)[C@]1(OC(C)=O)CO[C@@H]1C[C@@H]2O | Active | – | – | – | – | – | – | – | – | – | – | – | – | – |
| COc1ccc(-c2cc3ccccc3c(-c3ccc(O)cc3)n2)cc1 | – | > 50 µM | 0% | > 50 µM | 6.7% | > 50 µM | 1.22 µM | 0.09 | 0 | – | – | – | – | – |
| COc1ccc(-c2cc3cc(C)ccc3c(-c3cccc(N)c3)n2)cc1OC | – | – | 6.9% | 5.6 µM | 7.2% | 2.7 µM | 0.45 µM | 0.11 | 0.11 | – | – | – | – | – |
| COc1ccc(-c2cc3ccccc3c(-c3cccc(N)c3)n2)cc1 | – | – | 7.7% | 18.8 µM | 0% | 2.35 µM | 0.95 µM | 0 | 0.12 | – | – | – | – | – |
| COc1cc(OC)cc(-c2cc3cc(OC)c(OC)cc3c(-c3cccc(O)c3)n2)c1 | – | 8.12 µM | 0% | 5.9 µM | 4.6% | 0.54 µM | 3.92 µM | 0.06 | 0 | – | – | – | – | – |
| COc1ccc(-c2cc3cc(C)ccc3c(-c3ccc(O)cc3)n2)cc1OC | – | 5.98 µM | 36.5% | 18.1 µM | 0.3% | 2.52 µM | 4.42 µM | 0.005 | 0.4 | 0% | 0 | – | – | – |
| COc1ccc(/C=C\c2cc(OC)c(OC)c(OC)c2)cc1O | – | – | – | – | – | – | – | – | – | – | – | 100% | – | – |
| COc1ccc(-c2cc3ccccc3c(-c3ccc(OC)cc3)n2)cc1 | – | – | 7.4% | > 50 µM | 0% | 2.79 µM | 0.85 µM | 0 | 0.11 | – | – | – | – | – |
| COc1cccc2c1C(=O)c1c(O)c3c(c(O)c1C2=O)C[C@@](O)(C(=O)CO)C[C@@H]3O[C@H]1C[C@H](N)[C@H](O)[C@H](C)O1 [DOXORUBICIN HYDROCHLORIDE] | – | – | – | 0.93 µM | – | – | – | – | – | – | – | – | – | – |
| COc1ccc(-c2cc3ccccc3c(-c3cccc(OCCCN(C)C)c3)n2)cc1 | – | – | 20.2% | 10.2 µM | 47.9% | 1.75 µM | 0.16 µM | 0.81 | 0.32 | – | – | – | 0.38 | 12.1% |
| COc1ccc(-c2nc(-c3ccc(OC)c(OC)c3)cc3cc(C)ccc23)cc1 | – | > 50 µM | 0% | > 50 µM | 2.3% | 28.7 µM | 3.34 µM | 0.04 | 0 | – | – | – | – | – |
